# Measurements from different studies.
# Protocols differ between the studies behind these lines.
# Target: Tyrosine-protein kinase Lyn (LYN, Homo sapiens, UniProt P07948)
Compound,observed,action,technique,concentration,quantity,value
CC(C)(O)[C@H]1CC[C@H](Nc2ccc3ncc(-c4cccc(C(F)(F)F)c4)n3n2)CC1,enzyme activity,inhibitor,,1 µM,remaining activity,41.9%
CS(=O)(=O)CCNCc1ccc(-c2ccc3ncnc(Nc4ccc(OCc5cccc(F)c5)c(Cl)c4)c3c2)o1,cell-free assay,,,0.5 µM,remaining signal,104%
O=C(N1CCS(=O)(=O)CC1)N1C[C@H](c2ccc(OC(F)(F)F)cc2)C[C@H](c2nc(C3CC3)no2)C1,cell-free assay,,competition with immobilised ligand,1 µM,remaining binding,85%
COc1ccc(COc2ccc(Cc3cnc(N)nc3N)cc2OC)cc1,cell-free assay,,,0.5 µM,remaining signal,99.9%
CC1=C(C#N)[C@@H](c2ccc3[nH]nc(C)c3c2)C(C#N)=C(c2ccc(Cl)cc2)N1,cell-free assay,,competition with immobilised ligand,1 µM,remaining binding,96.8%
CC(C)c1ccc(NC(=O)c2cccs2)c(-c2nc3ccccc3[nH]c2=O)c1,enzyme activity,inhibitor,,1 µM,activity vs control,83%
CN(C)c1ncnc(-c2ccc3nc(Nc4cc(CN5CCN(C(=O)CC(F)(F)F)CC5)ccn4)[nH]c3c2)c1Cl,cell-free assay,,competition with immobilised ligand,1 µM,remaining binding,94%
Cc1ccc(C(=O)NCc2ccsc2)cc1C#Cc1cn(C(C)C)c2ncnc(N)c12,enzyme activity,inhibitor,,1 µM,activity vs control,0%
CNC(=O)c1cc2c(Oc3ccc(NC(=O)C4(C(=O)Nc5ccc(F)cc5)CC4)cc3)ccnc2cc1OC,enzyme activity,inhibitor,radiometric,1 µM,inhibition,99%
O=c1cc(-c2cccc3c2Sc2ccccc2S3)oc(N2CCOCC2)c1,enzyme activity,inhibitor,,0.5 µM,remaining activity,106%
CCN1CCC2(CC1)NC(=O)c1c(c3ccc(Cl)c(Cl)c3n1C)C2C#N (racemic),thermal stability,,DSF,10 µM,ΔTm,0 °C
CC(=O)c1c(NS(C)(=O)=O)c2cc(-c3ccc(Cl)cc3)c(-c3ccc(Cl)cc3Cl)nc2n(C)c1=O,cell-free assay,,competition with immobilised ligand,1 µM,remaining binding,100%
CC1(C)NC(=O)c2[nH]c3c(Cl)c(Cl)ccc3c2C1C#N (stereo not drawn),thermal stability,,DSF,10 µM,ΔTm,0.2 °C
O=C(Nc1cnn(-c2csc(C(=O)NC3COC3)c2)c1)Nc1c(F)cccc1Cl,enzyme activity,inhibitor,,5 µM,remaining activity,95.3%
Cn1c2c(c3ccccc31)C(C#N)C(C)(C)NC2=O (stereo not drawn),thermal stability,,DSF,10 µM,ΔTm,0 °C
CN(C)S(=O)(=O)c1ccc2c(c1)/C(=C/c1cc3c([nH]1)CCCC3)C(=O)N2,cell-free assay,,,0.5 µM,remaining signal,16.2%
CCC1(CC)NC(=O)c2c(c3ccc(Cl)c(Cl)c3n2C)C1C#N (stereo not drawn),thermal stability,,DSF,10 µM,ΔTm,-0.3 °C
CCN(CC)CCNC(=O)c1c(C)[nH]c(/C=C2\C(=O)Nc3ccc(F)cc32)c1C,enzyme activity,inhibitor,,10 µM,inhibition,98%
